# Data as given in ChEMBL document CHEMBL1131061, “Design and synthesis of a series of potent and orally bioavailable noncovalent thrombin inhibitors that utilize nonbasic groups in the P1 position” (J Med Chem, 1998).
# System: not listed separately
# Assay: Oral bioavailability in rats when dosed in a suspension of 1% methocel
# Format: ADME, organism-based
# Details: rat, in vivo
# Outline: (§1)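 Fasted animals (24 h without food). Oral dose by gavage as a 1% methocel suspension. Intravenous dose given by indwelling jugular vein cannula in rat and by peripheral venipuncture in dog and cynomolgus monkey, in saline or 20% PEG 200. iv/po doses in mg/kg: rat 2/10, 5/20 or 5/12; dog 2/5 or 1/5; monkey 1/5. F (%) is the mean of at least three determinations.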
row,SMILES,bioavailability
1,CCN(CC)C(=O)CN[C@@H](C(=O)N1CCC[C@H]1C(=O)NCc1cc(Cl)ccc1Cl)C1CCCCC1,10%

# System: not listed separately
# Assay: Oral bioavailability in rat when dosed in a suspension of 1% methocel
# Format: ADME, organism-based
# Details: in vivo
# Outline: as §1
row,SMILES,bioavailability
1,CCNC(=O)COc1ccc(Cl)cc1CNC(=O)[C@@H]1CCCN1C(=O)[C@H](N)C1CCCCC1,10%
2,N[C@@H](C(=O)N1CCC[C@H]1C(=O)NCc1cc(Cl)ccc1Cl)C1CCCCC1,23%
3,N[C@@H](C(=O)N1CCC[C@H]1C(=O)NCc1cc(Cl)ccc1OCC(=O)NC1CC1)C1CCCCC1,20%

# System: not listed separately
# Assay: Oral bioavailability in cynomolgus monkey (dosed in a suspension of 1% methocel)
# Format: ADME, organism-based, Macaca fascicularis
# Details: in vivo
# Outline: as §1
row,SMILES,bioavailability
1,CCNC(=O)COc1ccc(Cl)cc1CNC(=O)[C@@H]1CCCN1C(=O)[C@H](N)C1CCCCC1,63%
2,N[C@@H](C(=O)N1CCC[C@H]1C(=O)NCc1cc(Cl)ccc1OCC(=O)NC1CC1)C1CCCCC1,34%

# System: not listed separately
# Assay: Partition coefficient (logP)
# Format: physicochemical
# Details: octanol/water
# Outline: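 Log P determined experimentally by standard octanol/water partitioning.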
row,SMILES,logP
1,CCNC(=O)COc1ccc(Cl)cc1CNC(=O)[C@@H]1CCCN1C(=O)[C@H](N)C1CCCCC1,2.07
2,NC(C(=O)N1CCC[C@H]1C(=O)NCc1cc(Cl)ccc1Cl)C(c1ccccc1)c1ccccc1 (stereo partly specified),> 3.1
3,N[C@@H](C(=O)N1CCC[C@H]1C(=O)NCc1cc(Cl)ccc1Cl)C1CCCCC1,2.63
4,CCN(CC)C(=O)CN[C@@H](C(=O)N1CCC[C@H]1C(=O)NCc1cc(Cl)ccc1Cl)C1CCCCC1,2.67
5,N[C@@H](C(=O)N1CCC[C@H]1C(=O)NCc1cc(Cl)ccc1OCC(=O)NC1CC1)C1CCCCC1,2.04
6,NC(=O)COc1ccc(Cl)cc1CNC(=O)[C@@H]1CCCN1C(=O)[C@H](N)C1CCCCC1,1.96

# Species: Rattus norvegicus
# Assay: The final concentration in plasma of rat carotid artery FeCl3 induced thrombosis model
# Format: ADME, organism-based
# Details: not given
# Outline: (§2)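 Rat carotid artery FeCl₃-induced thrombosis model. Compound in saline vehicle infused iv at 10 μg/kg/min for 120 min before the FeCl₃ insult. Plasma drug concentration measured. Saline vehicle controls run alongside.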
row,SMILES,concentration
1,N[C@@H](C(=O)N1CCC[C@H]1C(=O)NCc1cc(Cl)ccc1Cl)C1CCCCC1,329 nM
2,CCN(CC)C(=O)CN[C@@H](C(=O)N1CCC[C@H]1C(=O)NCc1cc(Cl)ccc1Cl)C1CCCCC1,245 nM
3,NC(=O)COc1ccc(Cl)cc1CNC(=O)[C@@H]1CCCN1C(=O)[C@H](N)C1CCCCC1,726 nM

# Species: Homo sapiens
# Assay: % Free drug present in human plasma.
# Format: ADME, organism-based
# Details: not given
row,SMILES,Free
1,CCNC(=O)COc1ccc(Cl)cc1CNC(=O)[C@@H]1CCCN1C(=O)[C@H](N)C1CCCCC1,15%
2,N[C@@H](C(=O)N1CCC[C@H]1C(=O)NCc1cc(Cl)ccc1Cl)C1CCCCC1,4%
3,N[C@@H](C(=O)N1CCC[C@H]1C(=O)NCc1cc(Cl)ccc1OCC(=O)NC1CC1)C1CCCCC1,12%
4,NC(=O)COc1ccc(Cl)cc1CNC(=O)[C@@H]1CCCN1C(=O)[C@H](N)C1CCCCC1,26%

# System: not listed separately
# Assay: Oral bioavailability in cynomolgus monkey (dose 5 mg/kg)
# Format: ADME, organism-based, Macaca fascicularis
# Details: in vivo
# Outline: as §1
row,SMILES,bioavailability
1,CCNC(=O)COc1ccc(Cl)cc1CNC(=O)[C@@H]1CCCN1C(=O)[C@H](N)C1CCCCC1,63%
2,N[C@@H](C(=O)N1CCC[C@H]1C(=O)NCc1cc(Cl)ccc1OCC(=O)NC1CC1)C1CCCCC1,34%

# Target: T1, Chymotrypsinogen A (Bos taurus, UniProt P00766)
# Assay: Binding affinity was evaluated on serine protease Chymotrypsinogen
# Format: single protein
# Details: not given
row,SMILES,Ki
1,CCNC(=O)COc1ccc(Cl)cc1CNC(=O)[C@@H]1CCCN1C(=O)[C@H](N)C1CCCCC1,71 µM
2,N[C@@H](C(=O)N1CCC[C@H]1C(=O)NCc1cc(Cl)ccc1Cl)C1CCCCC1,49 µM
3,CCN(CC)C(=O)CN[C@@H](C(=O)N1CCC[C@H]1C(=O)NCc1cc(Cl)ccc1Cl)C1CCCCC1,174 µM
4,N[C@@H](C(=O)N1CCC[C@H]1C(=O)NCc1cc(Cl)ccc1OCC(=O)NC1CC1)C1CCCCC1,67 µM
5,NC(=O)COc1ccc(Cl)cc1CNC(=O)[C@@H]1CCCN1C(=O)[C@H](N)C1CCCCC1,131 µM

# Target: T1, Chymotrypsinogen A
# Assay: Selectivity was evaluated as the binding affinity between thrombin versus Chymotrypsinogen
# Details: not given
row,SMILES,Ki
1,NC(C(=O)N1CCC[C@H]1C(=O)NCc1cc(Cl)ccc1Cl)C(c1ccccc1)c1ccccc1 (stereo partly specified),> 50 µM

# System: not listed separately
# Assay: The 2(APTT) value is defined as the concentration of compound in plasma required to double the activated partial thromboplastin time in human
# Format: functional
# Details: not given
# Outline: (§3)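 2 × APTT is the inhibitor concentration in plasma required to double the activated partial thromboplastin time.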
row,SMILES,2*APTT
1,"CC1CNc2c(cccc2S(=O)(=O)N[C@@H](CCCNC(=N)N)C(=O)N2CCC(C)C[C@@H]2C(=O)O)C1 (single isomer, unassigned) [ARGATROBAN]",0.28 µM

# Species: Homo sapiens
# Assay: Concentration of compound in plasma required to double the activated partial thromboplastin time in human measured as 2(APTT) value
# Format: functional, cell-free
# Details: not given
# Outline: as §3
row,SMILES,Concentration
1,CCNC(=O)COc1ccc(Cl)cc1CNC(=O)[C@@H]1CCCN1C(=O)[C@H](N)C1CCCCC1,0.41 µM
2,N[C@@H](C(=O)N1CCC[C@H]1C(=O)NCc1cc(Cl)ccc1Cl)C1CCCCC1,0.95 µM
3,N[C@@H](C(=O)N1CCC[C@H]1C(=O)NCc1cc(Cl)ccc1OCC(=O)NC1CC1)C1CCCCC1,0.35 µM
4,NC(=O)COc1ccc(Cl)cc1CNC(=O)[C@@H]1CCCN1C(=O)[C@H](N)C1CCCCC1,0.25 µM

# Target: Plasminogen (Homo sapiens, UniProt P00747)
# Assay: Binding affinity was evaluated on serine protease plasmin.
# Details: not given
# Chain of Plasminogen (P00747 97-580 limits assumed): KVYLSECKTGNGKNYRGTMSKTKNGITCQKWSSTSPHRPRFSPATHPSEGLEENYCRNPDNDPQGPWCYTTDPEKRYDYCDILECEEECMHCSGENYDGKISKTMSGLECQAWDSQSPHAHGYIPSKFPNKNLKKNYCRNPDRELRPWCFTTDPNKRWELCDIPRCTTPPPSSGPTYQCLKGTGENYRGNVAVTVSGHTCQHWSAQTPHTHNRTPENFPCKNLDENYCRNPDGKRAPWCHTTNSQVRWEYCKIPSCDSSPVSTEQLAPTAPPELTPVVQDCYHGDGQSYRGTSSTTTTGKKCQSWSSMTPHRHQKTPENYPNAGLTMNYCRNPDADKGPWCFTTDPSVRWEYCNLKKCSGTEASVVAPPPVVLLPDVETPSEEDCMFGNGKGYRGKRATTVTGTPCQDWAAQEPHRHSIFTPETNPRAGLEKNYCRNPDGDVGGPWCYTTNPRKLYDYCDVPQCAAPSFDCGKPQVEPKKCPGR
# Chain of Plasminogen (P00747 581-810 limits assumed): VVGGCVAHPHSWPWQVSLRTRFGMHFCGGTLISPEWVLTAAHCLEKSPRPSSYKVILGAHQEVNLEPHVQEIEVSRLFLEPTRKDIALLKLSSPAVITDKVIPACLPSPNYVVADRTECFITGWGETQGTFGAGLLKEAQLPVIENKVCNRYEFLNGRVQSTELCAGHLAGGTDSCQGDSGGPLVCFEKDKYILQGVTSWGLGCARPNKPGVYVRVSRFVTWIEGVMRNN
row,SMILES,Ki
1,N[C@@H](C(=O)N1CCC[C@H]1C(=O)NCc1cc(Cl)ccc1Cl)C1CCCCC1,691 µM
2,CCN(CC)C(=O)CN[C@@H](C(=O)N1CCC[C@H]1C(=O)NCc1cc(Cl)ccc1Cl)C1CCCCC1,244 µM
3,N[C@@H](C(=O)N1CCC[C@H]1C(=O)NCc1cc(Cl)ccc1OCC(=O)NC1CC1)C1CCCCC1,113 µM
4,NC(=O)COc1ccc(Cl)cc1CNC(=O)[C@@H]1CCCN1C(=O)[C@H](N)C1CCCCC1,152 µM

# Target: Plasma kallikrein (Homo sapiens, UniProt P03952)
# Assay: Binding affinity was evaluated on serine protease plasma kallikrein.
# Format: cell-free
# Details: not given
# Chain of Plasma kallikrein (P03952 20-390 limits assumed): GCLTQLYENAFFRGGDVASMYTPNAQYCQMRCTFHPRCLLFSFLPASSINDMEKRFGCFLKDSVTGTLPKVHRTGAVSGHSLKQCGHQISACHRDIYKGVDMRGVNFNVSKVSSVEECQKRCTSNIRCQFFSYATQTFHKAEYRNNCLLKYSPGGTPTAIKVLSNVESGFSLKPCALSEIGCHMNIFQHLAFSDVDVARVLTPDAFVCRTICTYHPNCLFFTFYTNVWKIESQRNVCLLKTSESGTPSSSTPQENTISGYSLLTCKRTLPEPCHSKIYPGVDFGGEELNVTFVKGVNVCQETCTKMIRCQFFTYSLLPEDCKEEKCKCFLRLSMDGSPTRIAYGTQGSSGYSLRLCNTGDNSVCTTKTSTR
# Chain of Plasma kallikrein (P03952 391-638 limits assumed): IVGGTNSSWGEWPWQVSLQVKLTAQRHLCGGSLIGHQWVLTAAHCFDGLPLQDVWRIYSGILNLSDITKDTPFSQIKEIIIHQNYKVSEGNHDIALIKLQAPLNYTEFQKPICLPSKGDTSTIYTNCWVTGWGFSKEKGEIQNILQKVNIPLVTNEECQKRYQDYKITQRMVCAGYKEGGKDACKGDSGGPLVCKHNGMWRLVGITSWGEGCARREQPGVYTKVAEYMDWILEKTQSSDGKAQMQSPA
row,SMILES,Ki
1,N[C@@H](C(=O)N1CCC[C@H]1C(=O)NCc1cc(Cl)ccc1Cl)C1CCCCC1,586 µM
2,CCN(CC)C(=O)CN[C@@H](C(=O)N1CCC[C@H]1C(=O)NCc1cc(Cl)ccc1Cl)C1CCCCC1,399 µM
3,N[C@@H](C(=O)N1CCC[C@H]1C(=O)NCc1cc(Cl)ccc1OCC(=O)NC1CC1)C1CCCCC1,79 µM
4,NC(=O)COc1ccc(Cl)cc1CNC(=O)[C@@H]1CCCN1C(=O)[C@H](N)C1CCCCC1,816 µM

# Species: Rattus norvegicus
# Assay: Concentration of compound in plasma required to double the activated partial thromboplastin time in rat measured as 2(APTT) value
# Format: functional, cell-free
# Details: not given
# Outline: as §3
row,SMILES,Concentration
1,CCNC(=O)COc1ccc(Cl)cc1CNC(=O)[C@@H]1CCCN1C(=O)[C@H](N)C1CCCCC1,0.38 µM
2,N[C@@H](C(=O)N1CCC[C@H]1C(=O)NCc1cc(Cl)ccc1OCC(=O)NC1CC1)C1CCCCC1,0.42 µM
3,NC(=O)COc1ccc(Cl)cc1CNC(=O)[C@@H]1CCCN1C(=O)[C@H](N)C1CCCCC1,0.31 µM

# Species: Rattus norvegicus
# Assay: (§4) % Free drug present in rat plasma.
# Format: functional
# Details: not given
row,SMILES,Free
1,CCNC(=O)COc1ccc(Cl)cc1CNC(=O)[C@@H]1CCCN1C(=O)[C@H](N)C1CCCCC1,14%
2,N[C@@H](C(=O)N1CCC[C@H]1C(=O)NCc1cc(Cl)ccc1OCC(=O)NC1CC1)C1CCCCC1,11%

# Target: Prothrombin (Homo sapiens, UniProt P00734)
# Assay: Binding affinity was evaluated on serine protease thrombin.
# Details: not given
row,SMILES,Ki
1,N[C@@H](C(=O)N1CCC[C@H]1C(=O)NCc1cc(Cl)ccc1Cl)C1CCCCC1,0.005 µM
2,N[C@@H](C(=O)N1CCC[C@H]1C(=O)NCc1cc(Cl)ccc1O)C1CCCCC1,0.0025 µM
3,CCN(CC)C(=O)CN[C@@H](C(=O)N1CCC[C@H]1C(=O)NCc1cc(Cl)ccc1Cl)C1CCCCC1,0.00031 µM
4,CCOC(=O)COc1ccc(Cl)cc1CNC(=O)[C@@H]1CCCN1C(=O)[C@H](N)C1CCCCC1,0.00045 µM
5,NC(=O)COc1ccc(Cl)cc1CNC(=O)[C@@H]1CCCN1C(=O)[C@H](N)C1CCCCC1,0.0005 µM
6,CCN(CC)C(=O)CN[C@@H](C(=O)N1CCC[C@H]1C(=O)NCc1ccccc1Cl)C1CCCCC1,0.02 µM

# Target: Tissue-type plasminogen activator (Homo sapiens, UniProt P00750)
# Assay: Binding affinity was evaluated on serine protease TPA.
# Details: not given
# Chain of Tissue-type plasminogen activator (P00750 whole entry): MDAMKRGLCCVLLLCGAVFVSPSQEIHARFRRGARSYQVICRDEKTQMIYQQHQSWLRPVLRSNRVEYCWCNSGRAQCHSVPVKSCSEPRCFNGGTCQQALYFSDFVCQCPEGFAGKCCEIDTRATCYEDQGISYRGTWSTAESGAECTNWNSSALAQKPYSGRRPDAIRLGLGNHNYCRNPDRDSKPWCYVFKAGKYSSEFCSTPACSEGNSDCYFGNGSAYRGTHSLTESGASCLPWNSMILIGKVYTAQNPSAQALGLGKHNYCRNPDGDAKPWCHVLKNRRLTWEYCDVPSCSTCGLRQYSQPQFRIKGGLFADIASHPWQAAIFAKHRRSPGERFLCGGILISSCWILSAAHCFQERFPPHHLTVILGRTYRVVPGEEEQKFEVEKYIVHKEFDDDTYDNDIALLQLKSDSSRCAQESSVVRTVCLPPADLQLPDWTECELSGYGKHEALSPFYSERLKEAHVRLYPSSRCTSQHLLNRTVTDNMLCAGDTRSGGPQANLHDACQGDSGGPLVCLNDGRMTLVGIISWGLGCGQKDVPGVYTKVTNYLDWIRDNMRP
row,SMILES,Ki
1,N[C@@H](C(=O)N1CCC[C@H]1C(=O)NCc1cc(Cl)ccc1Cl)C1CCCCC1,19 µM
2,CCN(CC)C(=O)CN[C@@H](C(=O)N1CCC[C@H]1C(=O)NCc1cc(Cl)ccc1Cl)C1CCCCC1,29 µM
3,N[C@@H](C(=O)N1CCC[C@H]1C(=O)NCc1cc(Cl)ccc1OCC(=O)NC1CC1)C1CCCCC1,36 µM
4,NC(=O)COc1ccc(Cl)cc1CNC(=O)[C@@H]1CCCN1C(=O)[C@H](N)C1CCCCC1,11 µM

# Target: T2, Serine protease 1 (Homo sapiens, UniProt P07477)
# Assay: Selectivity was evaluated as the binding affinity between thrombin versus trypsin.
# Details: not given
# T2 sequence (P07477 whole entry): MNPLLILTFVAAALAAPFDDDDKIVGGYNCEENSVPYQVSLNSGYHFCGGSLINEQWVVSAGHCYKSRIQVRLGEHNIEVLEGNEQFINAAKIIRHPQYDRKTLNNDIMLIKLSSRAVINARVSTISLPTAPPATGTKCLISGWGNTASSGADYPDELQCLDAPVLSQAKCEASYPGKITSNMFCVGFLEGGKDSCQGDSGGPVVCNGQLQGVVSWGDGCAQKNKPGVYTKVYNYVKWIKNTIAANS
row,SMILES,Ki
1,NC(C(=O)N1CCC[C@H]1C(=O)NCc1cc(Cl)ccc1Cl)C(c1ccccc1)c1ccccc1 (stereo partly specified),7 µM

# Target: T2, Serine protease 1
# Assay: Binding affinity was evaluated on serine protease trypsin.
# Details: not given
row,SMILES,Ki
1,CCNC(=O)COc1ccc(Cl)cc1CNC(=O)[C@@H]1CCCN1C(=O)[C@H](N)C1CCCCC1,23 µM
2,N[C@@H](C(=O)N1CCC[C@H]1C(=O)NCc1cc(Cl)ccc1Cl)C1CCCCC1,29 µM
3,CCN(CC)C(=O)CN[C@@H](C(=O)N1CCC[C@H]1C(=O)NCc1cc(Cl)ccc1Cl)C1CCCCC1,27 µM
4,N[C@@H](C(=O)N1CCC[C@H]1C(=O)NCc1cc(Cl)ccc1OCC(=O)NC1CC1)C1CCCCC1,18 µM
5,NC(=O)COc1ccc(Cl)cc1CNC(=O)[C@@H]1CCCN1C(=O)[C@H](N)C1CCCCC1,9 µM

# System: not listed separately
# Assay: The concentration in plasma
# Format: ADME, cell-free
# Details: not given
# Outline: as §2
row,SMILES,concentration
1,CCNC(=O)COc1ccc(Cl)cc1CNC(=O)[C@@H]1CCCN1C(=O)[C@H](N)C1CCCCC1,794 nM

# System: not listed separately
# Assay: Oral bioavailability in dog (dosed in a suspension of 1% methocel)
# Format: ADME, organism-based, Canis lupus familiaris
# Details: in vivo
# Outline: as §1
row,SMILES,bioavailability
1,CCNC(=O)COc1ccc(Cl)cc1CNC(=O)[C@@H]1CCCN1C(=O)[C@H](N)C1CCCCC1,40%
2,NC(C(=O)N1CCC[C@H]1C(=O)NCc1cc(Cl)ccc1Cl)C(c1ccccc1)c1ccccc1 (stereo partly specified),45%

# Species: Rattus norvegicus
# Assay: as §4
# Format: ADME, organism-based
# Details: not given
row,SMILES,Free
1,N[C@@H](C(=O)N1CCC[C@H]1C(=O)NCc1cc(Cl)ccc1Cl)C1CCCCC1,9%
2,NC(=O)COc1ccc(Cl)cc1CNC(=O)[C@@H]1CCCN1C(=O)[C@H](N)C1CCCCC1,7%
